Publication PMC8853710 (Journal of Enzyme Inhibition and Medicinal Chemistry, 2019)
≈ marks a conversion by molar mass, not a printed value. Like-named read-outs stand apart in the source and are kept apart here.

Key:
EGFR = EGFR (Homo sapiens, UniProt P00533); experiment: Kinase inhibition assay, EGFR; assay type: biochemical
B16 melanoma cell line = experiment: Cell proliferation; assay type: cell-based; details: for B16 GI ratio: B16 cells, test concentration not given; for IC50: Mus musculus, read-out: IC50, B16 melanoma cell line
Hsp90α = Hsp90α (Homo sapiens, UniProt P07900); experiment: Kinase inhibition assay, Hsp90α; assay type: biochemical
VEGFR2 = VEGFR2 (Homo sapiens, UniProt P35968); experiment: Kinase inhibition assay, VEGFR2; assay type: biochemical
PI3Kα = PI3Kα (Homo sapiens, UniProt P42336); experiment: Kinase inhibition assay, PI3Kα; assay type: biochemical
B16 melanoma xenograft = experiment: B16 subcutaneous tumor xenograft model; assay type: in vivo, C57BL/6J mice; details: for tumor growth inhibition ratio: B16 subcutaneous xenograft, C57BL/6J mice, once a day
Outline: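 Female C57BL/6J mice, 8–12 weeks old, received B16 cells subcutaneously in the dorsal flank (5 × 105 in 100 μL PBS). Groups of 8 were dosed once a day with test compound or NS control. Tumours were measured every two days and volume was taken as a×b2×0.5. Excised tumours were formalin-fixed, paraffin-embedded, sectioned, and stained for TUNEL, EGFR, Akt, pAkt473 and Ki67.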

B16 cells [1] = experiment: Colony formation assay; assay type: cell-based; details: 8m-incubated B16 cells vs control group
B16 cells [2] = experiment: Western blotting of B16 melanoma cell extracts; assay type: cell-based
Outline: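 Total protein was extracted from treated B16 cells, separated by SDS-PAGE (7.5–15% gels, chosen by protein size) and transferred to PVDF. Membranes were blocked with 5% BSA, incubated with primary antibodies on ice overnight, then with HRP-conjugated secondary antibodies for 1 h at room temperature. Bands were detected by ECL. Migration- and invasion-related proteins were assessed at 20 and 40 μg/mL.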

B16 cells [3] = experiment: Flow cytometry with annexinV/PI dual staining; assay type: cell-based; details: 24 h incubation
B16 cells [4] = experiment: Cell cycle analysis by PI staining flow cytometry; assay type: cell-based; details: 24 h treatment
[5] = tested on: several cancer cells (B16, HepG2, A549, SW620, MCF-7, Hela); experiment: Cytotoxic activity in several cancer cells; assay type: cell-based; details: Figure 5(A)
Outline: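 Cells were kept in DMEM with 10% FBS at 37 °C and 5% CO2 and used in exponential growth. They were seeded at 3–6 × 10^3 cells/well for 24 h, then given DMSO or various compound concentrations for 24 or 48 h. MTT (0.5 mg/mL in medium) was added for 3 h at 37 °C and dissolved in DMSO; absorbance was read at 570 nm. Three experiments, each in triplicate.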

B16 cells [6] = experiment: Transwell Matrigel invasion assay; assay type: cell-based; details: dose-dependent
Outline: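 Transwell chambers with 8-μm pores and Matrigel-precoated top chambers were used. B16 cells (1 × 105) in serum-free medium went into the top chamber, with DMEM in the bottom chamber. Invaded cells were stained with crystal violet and counted under a microscope in triplicate.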

B16 cells [7] = experiment: Wound-healing cell migration assay; assay type: cell-based; details: 24 h of exposure, dose-dependent
Outline: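 B16 cells were seeded at 1 × 10^5 per well in 6-well plates in DMEM and grown overnight. Three scratches per well were made with a 200 µl pipette tip. After a PBS wash, serum-free DMEM containing various compound concentrations or DMSO was added. Migration was assessed by light microscopy between 0 h and 24 h.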

PI3Kα, sequence (P42336 whole entry): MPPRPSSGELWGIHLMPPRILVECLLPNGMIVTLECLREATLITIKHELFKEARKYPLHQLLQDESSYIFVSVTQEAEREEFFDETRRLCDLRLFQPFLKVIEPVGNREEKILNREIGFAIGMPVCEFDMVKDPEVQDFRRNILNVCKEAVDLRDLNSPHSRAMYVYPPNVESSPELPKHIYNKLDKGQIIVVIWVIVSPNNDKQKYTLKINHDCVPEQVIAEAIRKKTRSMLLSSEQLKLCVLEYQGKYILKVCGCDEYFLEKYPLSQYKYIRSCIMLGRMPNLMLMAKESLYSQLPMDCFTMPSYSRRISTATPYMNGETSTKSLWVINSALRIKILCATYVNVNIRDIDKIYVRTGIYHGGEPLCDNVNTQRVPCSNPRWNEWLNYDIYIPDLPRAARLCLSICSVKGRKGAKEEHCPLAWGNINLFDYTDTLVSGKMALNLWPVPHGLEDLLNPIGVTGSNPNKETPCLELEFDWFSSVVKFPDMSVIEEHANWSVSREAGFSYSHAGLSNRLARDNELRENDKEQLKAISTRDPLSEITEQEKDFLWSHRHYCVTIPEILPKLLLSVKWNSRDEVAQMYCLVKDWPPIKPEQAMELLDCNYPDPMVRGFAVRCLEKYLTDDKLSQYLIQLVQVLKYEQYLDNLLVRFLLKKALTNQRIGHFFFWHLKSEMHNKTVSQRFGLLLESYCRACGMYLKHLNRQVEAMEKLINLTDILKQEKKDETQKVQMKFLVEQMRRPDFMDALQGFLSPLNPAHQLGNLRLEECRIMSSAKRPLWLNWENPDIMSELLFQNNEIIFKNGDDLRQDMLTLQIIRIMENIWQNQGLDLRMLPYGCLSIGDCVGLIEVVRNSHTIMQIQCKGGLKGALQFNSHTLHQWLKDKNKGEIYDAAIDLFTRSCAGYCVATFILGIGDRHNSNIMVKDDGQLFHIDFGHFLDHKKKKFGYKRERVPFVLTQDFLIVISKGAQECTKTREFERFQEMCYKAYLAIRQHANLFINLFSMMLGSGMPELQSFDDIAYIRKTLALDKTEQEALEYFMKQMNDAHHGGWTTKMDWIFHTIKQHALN
PI3Kα, sequence (P27986 whole entry partner): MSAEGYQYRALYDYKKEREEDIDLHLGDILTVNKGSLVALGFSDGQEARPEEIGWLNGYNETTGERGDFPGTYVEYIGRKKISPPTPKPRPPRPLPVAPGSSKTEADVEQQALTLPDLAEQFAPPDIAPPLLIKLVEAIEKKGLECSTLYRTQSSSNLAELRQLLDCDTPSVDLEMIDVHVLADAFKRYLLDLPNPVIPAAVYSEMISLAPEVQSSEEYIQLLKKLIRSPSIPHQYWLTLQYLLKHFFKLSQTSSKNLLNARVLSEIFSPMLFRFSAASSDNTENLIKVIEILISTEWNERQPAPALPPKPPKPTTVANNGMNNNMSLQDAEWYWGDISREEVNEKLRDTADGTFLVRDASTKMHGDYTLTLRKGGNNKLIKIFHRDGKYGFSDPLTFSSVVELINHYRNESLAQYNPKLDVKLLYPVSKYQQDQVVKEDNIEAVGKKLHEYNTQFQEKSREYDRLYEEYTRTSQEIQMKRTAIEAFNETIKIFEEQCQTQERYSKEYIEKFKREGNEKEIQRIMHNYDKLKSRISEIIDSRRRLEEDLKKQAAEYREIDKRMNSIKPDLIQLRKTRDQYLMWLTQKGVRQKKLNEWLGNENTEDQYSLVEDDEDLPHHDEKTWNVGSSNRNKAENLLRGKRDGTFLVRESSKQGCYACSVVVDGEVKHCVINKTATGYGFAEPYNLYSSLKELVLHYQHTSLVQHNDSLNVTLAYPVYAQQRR
EGFR, sequence (P00533 25-1210): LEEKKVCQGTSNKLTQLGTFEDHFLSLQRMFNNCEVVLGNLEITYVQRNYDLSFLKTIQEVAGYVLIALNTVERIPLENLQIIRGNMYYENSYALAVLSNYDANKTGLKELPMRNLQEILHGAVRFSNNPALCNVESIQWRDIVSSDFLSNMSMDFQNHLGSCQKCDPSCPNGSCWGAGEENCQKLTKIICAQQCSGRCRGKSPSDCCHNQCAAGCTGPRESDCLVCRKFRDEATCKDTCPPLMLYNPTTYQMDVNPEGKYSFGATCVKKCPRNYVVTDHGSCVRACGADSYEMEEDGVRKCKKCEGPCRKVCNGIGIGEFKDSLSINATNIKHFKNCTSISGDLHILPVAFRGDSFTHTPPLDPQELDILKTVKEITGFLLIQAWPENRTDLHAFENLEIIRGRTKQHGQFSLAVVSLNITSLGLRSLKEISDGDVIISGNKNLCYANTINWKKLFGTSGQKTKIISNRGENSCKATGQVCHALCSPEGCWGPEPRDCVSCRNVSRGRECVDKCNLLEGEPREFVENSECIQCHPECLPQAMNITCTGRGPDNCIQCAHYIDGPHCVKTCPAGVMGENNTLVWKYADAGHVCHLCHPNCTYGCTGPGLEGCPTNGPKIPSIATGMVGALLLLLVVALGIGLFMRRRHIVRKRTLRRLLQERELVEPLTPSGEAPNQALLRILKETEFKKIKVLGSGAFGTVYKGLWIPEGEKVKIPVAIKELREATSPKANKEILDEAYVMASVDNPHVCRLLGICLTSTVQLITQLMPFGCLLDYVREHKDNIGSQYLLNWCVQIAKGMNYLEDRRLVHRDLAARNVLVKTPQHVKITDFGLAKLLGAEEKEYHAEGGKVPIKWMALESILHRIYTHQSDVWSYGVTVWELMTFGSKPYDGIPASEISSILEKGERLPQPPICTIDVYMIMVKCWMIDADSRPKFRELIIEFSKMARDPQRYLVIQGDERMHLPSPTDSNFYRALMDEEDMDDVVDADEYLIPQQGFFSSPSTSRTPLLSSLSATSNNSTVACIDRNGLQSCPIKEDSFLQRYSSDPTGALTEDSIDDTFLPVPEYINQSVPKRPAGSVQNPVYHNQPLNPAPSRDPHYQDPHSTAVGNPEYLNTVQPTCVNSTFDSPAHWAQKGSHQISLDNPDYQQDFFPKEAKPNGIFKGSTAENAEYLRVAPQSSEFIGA
VEGFR2, sequence (P35968 20-1356): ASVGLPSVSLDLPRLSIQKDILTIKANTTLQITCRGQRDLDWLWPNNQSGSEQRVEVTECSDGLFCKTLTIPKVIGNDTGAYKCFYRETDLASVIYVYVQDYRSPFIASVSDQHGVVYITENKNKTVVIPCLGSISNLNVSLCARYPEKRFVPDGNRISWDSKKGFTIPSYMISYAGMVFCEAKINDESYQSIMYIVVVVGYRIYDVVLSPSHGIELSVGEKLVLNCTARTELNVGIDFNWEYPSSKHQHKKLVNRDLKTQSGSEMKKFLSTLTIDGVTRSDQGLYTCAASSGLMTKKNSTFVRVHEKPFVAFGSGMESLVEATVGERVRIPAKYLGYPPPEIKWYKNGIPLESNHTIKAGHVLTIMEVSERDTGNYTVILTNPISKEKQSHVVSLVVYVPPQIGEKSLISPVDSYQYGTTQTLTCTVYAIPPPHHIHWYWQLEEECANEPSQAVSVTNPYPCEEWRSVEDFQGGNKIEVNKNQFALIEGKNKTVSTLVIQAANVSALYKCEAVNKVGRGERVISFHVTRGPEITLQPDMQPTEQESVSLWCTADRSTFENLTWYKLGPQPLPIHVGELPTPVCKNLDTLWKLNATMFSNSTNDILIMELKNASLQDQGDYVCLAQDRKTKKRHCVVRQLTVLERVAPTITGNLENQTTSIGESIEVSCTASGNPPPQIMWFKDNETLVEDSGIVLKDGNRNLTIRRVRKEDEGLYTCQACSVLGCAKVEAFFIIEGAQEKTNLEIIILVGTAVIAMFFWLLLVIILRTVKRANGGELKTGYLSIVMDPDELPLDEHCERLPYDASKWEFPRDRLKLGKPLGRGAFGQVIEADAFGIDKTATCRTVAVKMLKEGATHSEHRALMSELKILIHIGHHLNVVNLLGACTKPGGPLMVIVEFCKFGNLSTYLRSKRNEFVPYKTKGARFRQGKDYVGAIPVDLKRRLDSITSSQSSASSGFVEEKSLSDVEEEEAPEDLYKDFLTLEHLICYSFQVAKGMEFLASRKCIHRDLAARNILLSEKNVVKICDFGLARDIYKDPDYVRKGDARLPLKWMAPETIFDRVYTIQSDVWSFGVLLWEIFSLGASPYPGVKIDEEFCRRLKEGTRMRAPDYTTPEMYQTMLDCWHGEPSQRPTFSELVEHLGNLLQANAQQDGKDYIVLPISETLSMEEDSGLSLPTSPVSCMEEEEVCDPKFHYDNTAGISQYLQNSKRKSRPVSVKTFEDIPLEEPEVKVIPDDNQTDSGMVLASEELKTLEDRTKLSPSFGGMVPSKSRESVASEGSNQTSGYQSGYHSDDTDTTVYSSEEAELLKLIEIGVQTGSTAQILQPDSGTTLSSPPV

Row | IC50 (EGFR) [µM] | IC50 (Hsp90α) [µM] | IC50 (VEGFR2) [µM] | SMILES | B16 GI ratio (B16 melanoma cell line) [%] | other results
1 | 0.0607 | 0.375 | > 10 | CCc1cccc(Nc2ncnc3sc4c(c23)CCN(C(=O)c2cc(C(C)C)c(O)cc2O)C4)c1 [Compound 8a, (2,4-dihydroxy-5-isopropylphenyl)(4-((3-ethylphenyl)amino)-5,8-dihydropyrido[4',3':4,5]thieno[2,3-d]pyrimidin-7(6H)-yl)methanone] | 26.8 | –
2 | 0.0499 | 0.29 | > 10 | CC(C)c1cc(C(=O)N2CCc3c(sc4ncnc(Nc5ccc(Br)cc5)c34)C2)c(O)cc1O [Compound 8b, (4-((4-bromophenyl)amino)-5,8-dihydropyrido[4',3':4,5]thieno[2,3-d]pyrimidin-7(6H)-yl)(2,4-dihydroxy-5-isopropylphenyl)methanone] | 33.6 | –
3 | 0.0371 | 0.196 | > 10 | CC(C)c1cc(C(=O)N2CCc3c(sc4ncnc(Nc5cccc(Cl)c5)c34)C2)c(O)cc1O [Compound 8c, (4-((3-chlorophenyl)amino)-5,8-dihydropyrido[4',3':4,5]thieno[2,3-d]pyrimidin-7(6H)-yl)(2,4-dihydroxy-5-isopropylphenyl)methanone] | 51.2 | –
4 | 0.0518 | 0.318 | > 10 | Cc1cccc(Nc2ncnc3sc4c(c23)CCN(C(=O)c2cc(C(C)C)c(O)cc2O)C4)c1 [Compound 8d, (2,4-dihydroxy-5-isopropylphenyl)(4-(m-tolylamino)-5,8-dihydropyrido[4',3':4,5]thieno[2,3-d]pyrimidin-7(6H)-yl)methanone] | 41.7 | –
5 | 0.0402 | 0.229 | > 10 | CC(C)c1cc(C(=O)N2CCc3c(sc4ncnc(Nc5cccc(F)c5)c34)C2)c(O)cc1O [Compound 8e, (2,4-dihydroxy-5-isopropylphenyl)(4-((3-fluorophenyl)amino)-5,8-dihydropyrido[4',3':4,5]thieno[2,3-d]pyrimidin-7(6H)-yl)methanone] | 38.9 | –
6 | 0.0766 | 0.318 | > 10 | CC(C)c1cc(C(=O)N2CCc3c(sc4ncnc(Nc5ccc(Cl)cc5)c34)C2)c(O)cc1O [Compound 8f, (4-((4-chlorophenyl)amino)-5,8-dihydropyrido[4',3':4,5]thieno[2,3-d]pyrimidin-7(6H)-yl)(2,4-dihydroxy-5-isopropylphenyl)methanone] | 29.5 | –
7 | 0.071 | 0.21 | > 10 | COc1cccc(Nc2ncnc3sc4c(c23)CCN(C(=O)c2cc(C(C)C)c(O)cc2O)C4)c1 [Compound 8g, (2,4-dihydroxy-5-isopropylphenyl)(4-((3-methoxyphenyl)amino)-5,8-dihydropyrido[4',3':4,5]thieno[2,3-d]pyrimidin-7(6H)-yl)methanone] | 37.5 | –
8 | 0.38 | 0.468 | > 10 | CC(C)c1cccc(Nc2ncnc3sc4c(c23)CCN(C(=O)c2cc(C(C)C)c(O)cc2O)C4)c1 [Compound 8h, (2,4-dihydroxy-5-isopropylphenyl)(4-((3-isopropylphenyl)amino)-5,8-dihydropyrido[4',3':4,5]thieno[2,3-d]pyrimidin-7(6H)-yl)methanone] | 39.1 | –
9 | 0.578 | 1.64 | 0.169 | Cc1ccc(Nc2ncnc3sc4c(c23)CCN(C(=O)c2cc(C(C)C)c(O)cc2O)C4)c(C)c1 [Compound 8i, (2,4-dihydroxy-5-isopropylphenyl)(4-((2,4-dimethylphenyl)amino)-5,8-dihydropyrido[4',3':4,5]thieno[2,3-d]pyrimidin-7(6H)-yl)methanone] | 24.8 | –
10 | 0.147 | 0.207 | 0.716 | CC(C)c1cc(C(=O)N2CCc3c(sc4ncnc(Nc5cccc(O)c5)c34)C2)c(O)cc1O [Compound 8j, (2,4-dihydroxy-5-isopropylphenyl)(4-((3-hydroxyphenyl)amino)-5,8-dihydropyrido[4',3':4,5]thieno[2,3-d]pyrimidin-7(6H)-yl)methanone] | 36.0 | –
11 | – | 0.0519 | – | CC(C)c1cc(C(=O)N2CCc3c(sc4ncnc(N5CCCCC5)c34)C2)c(O)cc1O [Compound 8k, (2,4-dihydroxy-5-isopropylphenyl)(4-(piperidin-1-yl)-5,8-dihydropyrido[4',3':4,5]thieno[2,3-d]pyrimidin-7(6H)-yl)methanone] | 65.2 | IC50 (PI3Kα): 0.133 µM
12 | – | 0.065 | – | CC(C)c1cc(C(=O)N2CCc3c(sc4ncnc(N5CCCC5)c34)C2)c(O)cc1O [Compound 8l, (2,4-dihydroxy-5-isopropylphenyl)(4-(pyrrolidin-1-yl)-5,8-dihydropyrido[4',3':4,5]thieno[2,3-d]pyrimidin-7(6H)-yl)methanone] | 60.4 | IC50 (PI3Kα): 0.169 µM
13 | – | – | – | CC(C)c1cc(C(=O)N2CCc3c(sc4ncnc(N5CCOCC5)c34)C2)c(O)cc1O [Compound 8m, (2,4-dihydroxy-5-isopropylphenyl)(4-morpholino-5,8-dihydropyrido[4',3':4,5]thieno[2,3-d]pyrimidin-7(6H)-yl)methanone] | – | apoptotic positive cells in tumor tissue (TUNEL) (B16 melanoma xenograft; B16 xenograft tumor sections, among all therapeutic groups): highest number of apoptotic positive cells; Ki-67 positive cells in tumor tissue (B16 melanoma xenograft; B16 xenograft tumor sections, p < .01): most significant suppression; IC50 (PI3Kα): 0.0484 µM; clone formation, size and number of the colonies (B16 cells [1]): dose-dependent decline; cleavage of apoptosis related proteins (western blot) (B16 cells [2]; B16 cells): cleavage of Caspase-3, Caspase-8, Caspase-9 and PARP; expression levels of Hsp90 client proteins cdc37, CDK4, EGFR, bRaf and cRaf (western blot) (B16 cells [2]; B16 cells): remarkably suppressed; expression levels of Hsp90α and Hsp70 (western blot) (B16 cells [2]; B16 cells): declined; p-Akt (Ser473), p-Akt (Thr308) and total Akt expression (western blot) (B16 cells [2]; B16 cells): downregulated; E-cadherin expression (western blot) (B16 cells [2]; B16 cells, 20, 40 μg/mL): up-regulated; expression of MMPs, vimentin, N-cadherin, β-catenin, ZEB1 (western blot) (B16 cells [2]; B16 cells, 20, 40 μg/mL): remarkably down-regulated; autophosphorylation of PI3Kα (western blot) (B16 cells [2]; B16 cells, total PI3Kα not influenced): inhibited; apoptotic positive cells (B16 cells [3]): significant increase; cell counts in G1 phase (B16 cells [4]): corresponding descent; cell counts in G2 phase (B16 cells [4]): significantly increased; cytotoxic activity in several cancer cells [5]: most potent in melanoma cells; IC50 (B16 melanoma cell line; B16, 24 h): ~0.56 µg/mL (≈ 1.23 µM); IC50 (B16 melanoma cell line; B16, 48 h): ~0.47 µg/mL (≈ 1.03 µM); cell invasion (Matrigel Transwell) (B16 cells [6]): remarkable decrease; wound areas (cell migration) (B16 cells [7]): minimal changes
14 | – | 0.0795 | – | CC(C)c1cc(C(=O)N2CCc3c(sc4ncnc(N(C)C)c34)C2)c(O)cc1O [Compound 8n, (2,4-dihydroxy-5-isopropylphenyl)(4-(dimethylamino)-5,8-dihydropyrido[4',3':4,5]thieno[2,3-d]pyrimidin-7(6H)-yl)methanone] | 46.7 | IC50 (PI3Kα): 0.568 µM
15 | – | – | – | CC(C)c1cc(-c2n[nH]c(=O)n2-c2ccc3c(ccn3C)c2)c(O)cc1O [Ganetespib, reference compound] | – | tumor growth inhibition ratio (B16 melanoma xenograft): 57%
16 | – | – | – | Oc1cccc(-c2nc(N3CCOCC3)c3oc4ncccc4c3n2)c1 [PI-103, reference compound] | – | tumor growth inhibition ratio (B16 melanoma xenograft): 29%
